Source: PubChem BioAssay
MEKK3 PB1 HTS: raises or lowers MEK5 binding to the human MEKK3 PB1 domain; bead-based flow cytometry, Alexa488-MEK5 binding to MEKK3; actives lie on both sides; 0 = blocked by unlabeled MEK5, 100 = vehicle; AID 1529; binding response (% of control), % at 10 µM; Q99759; 290,000 compounds, 1.4% hits;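 active = binding response more than 3 SD above or below the average of its plate-row segment, actives on both sides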;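 note: Alexa488 bead fluorescence after subtracting the streptavidin-only scavenger bead signal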
ABCB1 inh: human ABCB1 inhibition, ABCG2 as counter-screen. 190,000 compounds, 0.067% hits. AID 1326. P08183. inhibition, % at 6.6 µM. CCRF-Adr cells, JC-1 efflux, flow cytometry; in the data active = inhibition above about 40%;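 note: 0% = vehicle and 100% = reference inhibitor; higher value means more JC-1 retained so stronger ABCB1 efflux block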
ABCG2 block: blocks JC-1 efflux by human ABCG2 transporter | Q9UNQ0 | IgMXP3 cells, flow cytometry | inhibition, % at 6.6 µM | 190,000 compounds, 0.1% hits | AID 1325;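 active = inhibition above 80%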;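 note: 0% = DMSO and 100% = nicardipine control wells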
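Incubation: cells with compound and JC-1, 10 min at 25 °C, rotating, no wash / Test system: IgMXP3 (ABCG2) plus far-red-tagged CCRF-Adr (ABCB1) cells / Compound dosing: one concentration, 6.6 µM final / Also added: JC-1 fluorescent substrate / Evaluation: efflux inhibition in percent versus controls / Detection: flow cytometry, 530 nm JC-1 signal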
MEKK2mut PB1 HTS: signal of MEK5 binding to mutant human MEKK2 PB1 domain; 290,000 compounds, 0.35% hits; bead flow cytometry, Alexa488-MEK5 binding to MEKK2 mutant; percent response, % at 10 µM; AID 1530; in the data active = percent response above about 24%, passing the limit was not always enough
MEKK2wt PB1 HTS: raises or lowers MEK5 binding to wildtype human MEKK2 PB1 domain; bead flow cytometry, Alexa488-MEK5 binding to MEKK2 WT; actives lie on both sides; 290,000 compounds, 1.1% hits; binding response (% of control), % at 10 µM; AID 1531; Q9Y2U5; in the data active = binding response below about 67% or above about 130%
WT yeast gro inh: growth inhibition of WT yeast, mitochondrial fusion screen. 190,000 compounds, 2.1% hits. inhibition, % at 10 µM. mitochondrial fusion phenotypic screen, WT strain; in the data active = inhibition above about 58%; tested in S. cerevisiae
MEKK2wt confirm: raises or lowers MEK5 binding to wildtype human MEKK2, retest; 5,900 compounds, 2.4% hits; shares compounds with MEKK3 PB1 HTS; binding response (% of control), % at 10 µM; bead flow cytometry, Alexa488-MEK5 binding to MEKK2 WT; actives lie on both sides; in the data active = binding response below about 16% or above about 210%; inactive = in between
MEKK2mut confirm: signal of MEK5 binding to mutant human MEKK2, retest; 5,900 compounds, 2% hits; shares compounds with MEKK3 PB1 HTS; bead flow cytometry, Alexa488-MEK5 binding to MEKK2 mutant; percent response, % at 10 µM; AID 1893; in the data active = percent response mostly above about 71%, no sharp cut-off; inactive = mostly below about 38%;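 note: higher means compound restores mutant binding toward wildtype level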
MEKK3 confirm: MEKK3-MEK5 PB1 inhibition, single concentration confirmation | AID 1894 | bead flow cytometry, Alexa488-MEK5 binding to MEKK3; stronger effect = lower value | binding response (% of control), % at 10 µM | 5,900 compounds, 1.8% hits | shares compounds with MEKK3 PB1 HTS;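 active = binding response below 72% of control, or above a set upper limit, though filed actives all read lower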;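 note: 100% = DMSO only wells and 0% = binding blocked by excess unlabeled MEK5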
Starred values were filed as active, the others as inactive; . = not tested or not shown; [ ] = dose if it differs, or a comment. This is a sample that favours compounds with a hit; in the whole collection about 3.5% have one here.

SMILES	MEKK3 PB1 HTS	ABCB1 inh	ABCG2 block	MEKK2mut PB1 HTS	MEKK2wt PB1 HTS	WT yeast gro inh	MEKK2wt confirm	MEKK2mut confirm	MEKK3 confirm
c1ccc(Cc2ccc(OCCCNC3CCCC3)cc2)cc1	108.0	0.1	1.4	13.0	138.0*	47.0	128.0	10.0	102.0
Cc1c(N(C)C(=O)COc2ccc3ccccc3c2)c(=O)n(-c2ccccc2)n1C	97.0	.	.	3.0	95.0	.	.	.	.
CCOC(=O)C(NC(=O)NCc1ccc(F)cc1)(OCC)C(F)(F)F (stereo not drawn)	128.0*	0.2	-0.3	4.0	107.0	-0.9	104.0	1.0	103.0
N#CC1=C(N)C2=C(N3CCCCC3)CCCC2C1(C#N)C#N (stereo not drawn)	101.0	-0.5	-1.0	2.0	104.0	-8.0	.	.	.
C=CCN1C(=O)/C(=c2\sc3nc(=O)c(Cc4ccccc4)nn3c2=O)c2ccccc21	95.0	.	.	-2.0	-4.0*[inhibitor]	.	89.0	-2.0	91.0
CC[C@H](C)[C@@H](CN[C@H](CCCCNC)CNC)NCC1CCCC1	104.0	.	.	8.0	141.0*	.	114.0	8.0	106.0
O=C(c1ccco1)N1c2ccccc2Sc2ccccc21	98.0	0.5	41.1	1.0	97.0	19.9	.	.	.
N#C/C(=C\c1ccc(Sc2ccc(Cl)cc2)o1)c1nc2ccccc2[nH]1	102.0	-1.2	-10.0	14.0	150.0*	51.8	131.0	14.0	102.0
COC(=O)C1=C(C)N(CCCC(=O)O)C(=O)NC1c1cccc(Cl)c1Cl (stereo not drawn)	104.0	.	.	8.0	108.0	.	.	.	.
Cc1nc2cc(-c3sccc3-n3cccc3)nn2c(C)c1C	.	1.1	7.8	.	.	4.4	.	.	.
COC(=O)c1ccccc1NC(=S)NC(=O)c1ccccc1	97.0	0.6	3.6	6.0	94.0	9.4	.	.	.
Cc1cccc(N=C2NN=C(c3ccc4c(c3)OCCO4)CS2)c1	104.0	0.7	2.6	3.0	98.0	4.2	.	.	.
COC(=O)CSC1=C(C#N)C(c2ccccc2)CC(=O)N1 (stereo not drawn)	2.0*[inhibitor]	-0.3	-1.5	-27.0	-2.0*[inhibitor]	-8.6	97.0	-3.0	98.0
Cc1ccc(C2=CSC3=NS(=O)(=O)CCN23)cc1	89.0	-0.2	0.6	-2.0	88.0	-2.4	.	.	.
O=C(c1cc(Cl)ccc1Cl)N1CCOCC1	0.0*[inhibitor]	0.4	1.4	-21.0	-4.0*[inhibitor]	2.6	106.0	13.0	102.0
CCCNCC1C(Oc2ccc(Cl)cc2Cl)C(=O)N1c1cccc(C)c1C (stereo not drawn)	136.0*	2.8	2.5	4.0	135.0	66.0	128.0	12.0	98.0
COc1ccc([C@H]2C=C3CN(C(=O)OC(C)(C)C)S(=O)(=O)[C@H]3C[C@H]2OC(=O)c2cccs2)cc1	95.0	.	.	-10.0	95.0	.	.	.	.
Cc1c(C(=O)C(=O)NCC2CCCO2)c2ccccc2n1C (stereo not drawn)	124.0	0.0	0.5	1.0	118.0	9.7	.	.	.
N#Cc1ccc(NC(=O)Nc2ccc(Oc3ccc(NC(=O)Nc4ccc(C#N)cc4)cc3)cc2)cc1	106.0	.	.	42.0	150.0*	.	141.0	16.0	101.0
CC(C)c1ccc(CNC(=O)CSCC(=O)Nc2ccc3ccccc3c2)cc1	117.0	1.1	6.9	12.0	140.0*	9.6	106.0	2.0	101.0
CNC[C@H](Cc1ccccc1)NC[C@@H](Cc1cccc2ccccc12)NCCc1ccc(C)cc1	121.0	.	.	120.0*	364.0*	.	255.0*	100.0*	116.0
CCc1ccc2nc(N(CCCN(C)C)C(=O)c3ccc(C(=O)c4ccccc4)cc3)sc2c1	104.0	.	.	32.0*	186.0*	.	205.0	64.0	109.0
